Data reported in ChEMBL document CHEMBL3739379, “Anti-Candida activity and cytotoxicity of a large library of new N-substituted-1,3-thiazolidin-4-one derivatives” (Eur J Med Chem, 2016).
In brackets after ≈: the same amount, converted by molar mass.

Tests used:
Type in all cases: functional
[1] = tested on: Staphylococcus aureus; assay: Antibacterial activity against Staphylococcus aureus after 18 to 22 hrs by broth microdilution method
Procedure, shortened: (§1)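 Broth microdilution per NCCLS in Mueller-Hinton II broth; isolates subcultured for purity. Compounds dissolved in DMSO, serial dilutions 256 to 0.5 µg/mL; inoculum 10^5/mL. Controls: organism without compound, medium only. Incubation 18 to 22 h at 35 °C. MIC is the lowest concentration giving complete growth inhibition, read by unaided eye.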

[2] = tested on: Staphylococcus warneri; assay: Antibacterial activity against Staphylococcus warneri after 18 to 22 hrs by broth microdilution method; procedure, shortened: as §1
[3] = tested on: Enterococcus faecalis; assay: Antibacterial activity against […] faecalis after 18 to 22 hrs by broth microdilution method; procedure, shortened: as §1
[4] = tested on: Staphylococcus haemolyticus; assay: Antibacterial activity against Staphylococcus haemolyticus after 18 to 22 hrs by broth microdilution method; procedure, shortened: as §1
[5] = tested on: Escherichia coli; assay: Antibacterial activity against Escherichia coli at after 18 to 22 hrs by broth microdilution method; procedure, shortened: as §1
[6] = tested on: Proteus mirabilis; assay: Antibacterial activity against Proteus mirabilis after 18 to 22 hrs by broth microdilution method; procedure, shortened: as §1
[7] = tested on: Enterobacter sp.; assay: Antibacterial activity against Enterobacter sp. after 18 to 22 hrs by broth microdilution method; procedure, shortened: as §1
[8] = tested on: Klebsiella oxytoca; assay: Antibacterial activity against Klebsiella oxytoca after 18 to 22 hrs by broth microdilution method; procedure, shortened: as §1
[9] = tested on: Candida albicans; assay: Antifungal activity against Candida albicans clinical isolate after 24 hrs by sabouraud dextrose broth based microdilution method
Procedure, shortened: (§2)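 Clinical isolates identified by conventional methods and subcultured for purity. Broth microdilution per NCCLS in Sabouraud dextrose broth; compounds dissolved in DMSO and serially diluted; inoculum 10^3/mL. Controls: fungi without compound, medium only. Incubated 24 h at 37 °C. MIC is the lowest concentration with complete growth inhibition by unaided eye. Values are geometric means over isolates per species.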

[10] = tested on: Nakaseomyces glabratus; assay: Antifungal activity against Candida glabrata clinical isolate after 24 hrs by sabouraud dextrose broth based microdilution method; procedure, shortened: as §2
[11] = tested on: Candida tropicalis; assay: Antifungal activity against Candida tropicalis clinical isolate after 24 hrs by sabouraud dextrose broth based microdilution method; procedure, shortened: as §2
[12] = tested on: Pichia kudriavzevii; assay: Antifungal activity against Candida krusei clinical isolate after 24 hrs by sabouraud dextrose broth based microdilution method; procedure, shortened: as §2
[13] = tested on: Candida parapsilosis; assay: Antifungal activity against Candida parapsilosis clinical isolate after 24 hrs by sabouraud dextrose broth based microdilution method; conditions: Lodderomyces parapsilosis; procedure, shortened: as §2
[14] = tested on: [Candida] sake; assay: Antifungal activity against Candida sake clinical isolate after 24 hrs by sabouraud dextrose broth based microdilution method; conditions: Fermentozyma sake; procedure, shortened: as §2

MIC [1] [µg/mL]	MIC [2] [µg/mL]	MIC [3] [µg/mL]	MIC [5] [µg/mL]	MIC [6] [µg/mL]	MIC [7] [µg/mL]	MIC [8] [µg/mL]	MIC [9] [µg/mL]	MIC [10] [µg/mL]	MIC [11] [µg/mL]	MIC [12] [µg/mL]	MIC [13] [µg/mL]	MIC [14] [µg/mL]	SMILES	MIC [4] [µg/mL]
> 256	> 256	> 256	> 256	> 256	> 256	> 256	4 (≈ 11.4 µM)	32 (≈ 91 µM)	2 (≈ 5.69 µM)	2 (≈ 5.69 µM)	8 (≈ 22.8 µM)	2 (≈ 5.69 µM)	CC1CCC/C1=N\N=C1/SCC(=O)N1Cc1cccc2ccccc12 (centres undefined)	> 256
> 256	> 256	> 256	> 256	> 256	> 256	> 256	2 (≈ 5.69 µM)	32 (≈ 91 µM)	8 (≈ 22.8 µM)	16 (≈ 45.5 µM)	8 (≈ 22.8 µM)	32 (≈ 91 µM)	O=C1CS/C(=N\N=C2CCCCC2)N1Cc1cccc2ccccc12	> 256
> 256	> 256	> 256	> 256	> 256	> 256	> 256	2 (≈ 5.89 µM)	2 (≈ 5.89 µM)	64 (≈ 189 µM)	2 (≈ 5.89 µM)	2 (≈ 5.89 µM)	16 (≈ 47.1 µM)	CCC/C(C)=N/N=C1\SCC(=O)N1Cc1cccc2ccccc12	> 256
> 256	> 256	> 256	> 256	> 256	> 256	> 256	2 (≈ 5.89 µM)	16 (≈ 47.1 µM)	2 (≈ 5.89 µM)	16 (≈ 47.1 µM)	16 (≈ 47.1 µM)	2 (≈ 5.89 µM)	CCC(CC)=N/N=C1\SCC(=O)N1Cc1cccc2ccccc12	> 256

The remaining lines, values behind:

SMILES	MIC [1] [µg/mL]	MIC [2] [µg/mL]	MIC [3] [µg/mL]	MIC [5] [µg/mL]	MIC [6] [µg/mL]	MIC [7] [µg/mL]	MIC [8] [µg/mL]	MIC [9] [µg/mL]	MIC [10] [µg/mL]	MIC [11] [µg/mL]	MIC [12] [µg/mL]	MIC [13] [µg/mL]	MIC [14] [µg/mL]	MIC [4] [µg/mL]
C=CCC/C(C)=N/N=C1\SCC(=O)N1Cc1cccc2ccccc12	> 256	> 256	> 256	> 256	> 256	> 256	> 256	2 (≈ 5.69 µM)	2 (≈ 5.69 µM)	8 (≈ 22.8 µM)	2 (≈ 5.69 µM)	2 (≈ 5.69 µM)	2 (≈ 5.69 µM)	> 256
O=C1c2ccccc2C(=O)N1CN1C(=O)CS/C1=N\N=C1CCCCC1	> 256	> 256	> 256	> 256	> 256	> 256	> 256	8 (≈ 21.6 µM)	16 (≈ 43.2 µM)	8 (≈ 21.6 µM)	16 (≈ 43.2 µM)	8 (≈ 21.6 µM)	32 (≈ 86.4 µM)	> 256
CCCCC/C(C)=N/N=C1\SCC(=O)N1Cc1cccc2ccccc12	> 256	> 256	> 256	> 256	> 256	> 256	> 256	4 (≈ 10.9 µM)	8 (≈ 21.8 µM)	64 (≈ 174 µM)	2 (≈ 5.44 µM)	2 (≈ 5.44 µM)	2 (≈ 5.44 µM)	> 256
CC(C)=N/N=C1\SCC(=O)N1Cc1ccc([N+](=O)[O-])cc1	> 256	> 256	> 256	> 256	> 256	> 256	> 256	4 (≈ 13.1 µM)	4 (≈ 13.1 µM)	2 (≈ 6.53 µM)	2 (≈ 6.53 µM)	2 (≈ 6.53 µM)	2 (≈ 6.53 µM)	> 256
O=C1c2ccccc2C(=O)N1CN1C(=O)CS/C1=N\N=C1CCCC1	> 256	> 256	> 256	> 256	> 256	> 256	> 256	2 (≈ 5.61 µM)	16 (≈ 44.9 µM)	8 (≈ 22.4 µM)	16 (≈ 44.9 µM)	64 (≈ 180 µM)	256 (≈ 718 µM)	> 256
CC1CCCC/C1=N\N=C1/SCC(=O)N1CN1C(=O)c2ccccc2C1=O (centres undefined)	> 256	> 256	> 256	> 256	> 256	> 256	> 256	4 (≈ 10.4 µM)	8 (≈ 20.8 µM)	2 (≈ 5.2 µM)	16 (≈ 41.6 µM)	16 (≈ 41.6 µM)	2 (≈ 5.2 µM)	> 256
CC1CC/C(=N\N=C2/SCC(=O)N2CN2C(=O)c3ccccc3C2=O)C1 (centres undefined)	> 256	> 256	> 256	> 256	> 256	> 256	> 256	2 (≈ 5.4 µM)	32 (≈ 86.4 µM)	8 (≈ 21.6 µM)	16 (≈ 43.2 µM)	8 (≈ 21.6 µM)	16 (≈ 43.2 µM)	> 256
